Compound activity (PubChem)
Hits are enriched below; roughly 2.4% of the tested compounds scored in any of these assays.
Hck Nef HTS: human Hck-Nef kinase inhibition; P08631; Recombinant Hck-YEEI plus Nef, Z-Lyte FRET kinase assay; inhibition, % at 20 µM; 0.68% of 220,000 active; AID 463187;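 active means Hck-Nef kinase inhibition above about 50%, limit read from the data; inactive means inhibition below that limit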;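 further: 0% = DMSO with Hck plus Nef and 100% = Hck alone without Nef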
Target sequence (P08631 whole entry, looked up): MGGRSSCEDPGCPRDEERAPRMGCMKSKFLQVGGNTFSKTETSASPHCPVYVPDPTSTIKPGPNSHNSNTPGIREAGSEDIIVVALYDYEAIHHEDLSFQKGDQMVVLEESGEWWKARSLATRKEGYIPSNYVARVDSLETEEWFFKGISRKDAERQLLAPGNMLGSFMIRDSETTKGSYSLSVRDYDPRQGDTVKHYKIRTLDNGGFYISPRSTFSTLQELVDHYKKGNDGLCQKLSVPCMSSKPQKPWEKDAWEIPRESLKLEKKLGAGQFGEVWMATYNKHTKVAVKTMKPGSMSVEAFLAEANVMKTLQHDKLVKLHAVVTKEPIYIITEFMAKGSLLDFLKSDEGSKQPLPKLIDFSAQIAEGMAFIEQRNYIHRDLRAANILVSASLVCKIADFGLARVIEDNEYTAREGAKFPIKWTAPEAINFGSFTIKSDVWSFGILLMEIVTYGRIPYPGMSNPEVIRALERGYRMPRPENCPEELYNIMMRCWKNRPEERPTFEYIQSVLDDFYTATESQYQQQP
zVAD death inh: L929 zVAD cell death inhibition | L929 zVAD necroptosis rescue, ATP luminescence, 24 h; with zVAD 60 µM | viability rescue, % at 10 µM | 0.38% of 220,000 active | AID 1377;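 active means activation, scaled between plate controls, above about 75%, limit read from the data; inactive means activation under that limit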;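 further: 0% = zVAD with DMSO and 100% = DMSO alone without zVAD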
Mdm2 ligase inh: blocks human Mdm2 ubiquitin ligase activity; Q00987; cell-based MDM2 ubiquitination luciferase reporter, 2 h; 0 = plate control, 100 = twice control, blank-subtracted; signal enhancement, % at 5 µM; 0.11% of 210,000 active;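 active means signal enhancement of 30% or more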;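 further: luminescence tracks abundance of the self-degrading MDM2-luciferase fusion protein; higher signal means inhibition of MDM2 E3 ligase activity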
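System: stable MDM2–luciferase fusion reporter cells / Input: 2000 cells seeded into each well / Schedule: 4 h settle plus 2 h compound, 37 °C / Compound: single-point 5 µM / Buffer or medium: cells held in DMEM / Benchmarks: control and blank well means / Evaluation: percent signal gain over controls, blank-subtracted / Measured by: luciferase luminescence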
Autophagy mod: modulators of autophagy | MEF GFP-LC3 puncta imaging; test concentration mostly 10 µM | 0.98% of 190,000 active | AID 463193 | calls only at 10 µM (by protocol);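 active means percentage of spot-positive cells more than 3 SD above its plate mean, without a fluorescence outlier flag or 80% toxicity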;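 further: spot-positive cell cutoff set from DMSO-treated cells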
Dynein transport: blocks dynein driven cargo transport along microtubules. AID 1381. 0.47% of 220,000 active. 3617.4 mouse cells, GR-EGFP nuclear translocation imaging; test concentration mostly 20 µM; stimulated with dexamethasone, 1 µM; hits give low values. z-score, hits read low;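 active means plate z-score of nuclear minus cytoplasmic receptor signal below a set negative limit, without overly bright fluorescence or cell loss, cut at about -3.5 in these data, passing the limit was not always enough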;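 further: z-score of nuclear minus cytoplasmic ring GR-EGFP intensity difference per well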
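Buffer or medium: tetracycline-free induction medium containing charcoal-stripped FBS / Reagent: dexamethasone agonist, 1.0 µM final, for 30 min / Technique: automated 10x imaging of fixed Hoechst-stained cells / Times: induction 48 h, compound 1 h, agonist 30 min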
TNF necrop inh: inhibitors of TNF-alpha induced necroptosis in Jurkat FADD-/- cells; Jurkat FADD-/- TNF necroptosis rescue, ATP luminescence, 24 h; 0 = TNF only, 100 = no-TNF cells; activation (protection from cell death), % at 10 µM; 0.068% of 220,000 active; AID 463075;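 active means activation, meaning protection from cell death, of at least 50% relative to plate controls; inactive means activation below 50%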;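 further: necroptosis triggered by 40 ng/mL TNF-alpha added together with compound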
* hit, by the source's call; i = inactive; · = no result given; + = active, no number.

SMILES	Hck Nef HTS	zVAD death inh	Mdm2 ligase inh	Autophagy mod	Dynein transport	TNF necrop inh
O=C1c2oc3ccccc3c(=O)c2C(c2ccc(O)cc2)N1c1nccs1 (configuration not stated)	-33	1	9	i	0.018	0
O=C(Cn1c(NCCO)nc2ccccc21)NCC1CCCO1 (configuration not stated)	10	0	-2	+	0.26	-1
COc1ccc(Cc2cnc(N)s2)cc1	24	6	0	i	0.14	-1
CCOC(=O)N1CCN(C(=O)CSCc2ccccc2Cl)CC1	1	0	2	i	0.98	0
CCOC(=O)Cc1cc(=O)c2cc(C)ccc2[nH]1	23	-1	·	·	-0.64	-1
c1ccc(N2CCN(c3ccccc3)C2c2cccs2)cc1	-1	0	36*	i	-0.71	1
O=C(COc1c(CO)cc(Br)cc1CO)NC1CCCc2ccccc21 (configuration not stated)	25	4	-6	i	0.019	1
O=C(Nc1ccc2c(c1)nc1n2CCSC1)c1ccco1	5	2	-68	+	-0.93	-2
C=CCN1C(=O)S/C(=C\c2ccc(N3CCOCC3)cc2C)C1=O	6	0	-27	+	-1.7	-1
CCC(=O)/C=C1/Sc2ccccc2N1CC	6	0	-11	i	-0.2	-3
CCN1/C(=C/C(=O)c2ccco2)Sc2ccccc21	95*	0	-4	i	-0.076	-4
Cc1ccc(NC2=C/C(=N/S(=O)(=O)c3cccs3)c3ccccc3C2=O)cc1C	1	2	-4	i	0.28	-8
NS(=O)(=O)c1ccc(N2N=C(c3ccccc3)CC2c2ccccc2)cc1 (configuration not stated)	35	0	-7	i	0.34	2
CC(c1nc2ccccc2o1)N1C(=O)c2ccccc2C1=O (configuration not stated)	10	0	·	i	0.5	-1
C#CCOCCOCCOCCNc1nc(N2CCN(C(=O)[C@H](CCC(=O)O)n3cc(C(N)CO)nn3)CC2)nc(N2CCN(C(=O)[C@H](CCC(=O)O)n3cc(C(N)[C@H](C)CC)nn3)CC2)n1 (some centres not stated)	1	1	·	i	1.1	1
O=C(c1ccco1)N1CCn2cccc2C1c1ccccc1 (configuration not stated)	22	0	-9	i	0.96	-1
Cc1nc2ccc(S(=O)(=O)Nc3ccc(-c4nc5cccnc5s4)cc3)cc2s1	56*	·	·	i	-0.3	1
N=c1oc2cc(O)ccc2cc1C(=O)Nc1ccccn1	115*	1	-16	i	-0.12	-1
Cc1cccn2cc(-c3ccc(S(=O)(=O)N4CCCCC4)cc3)nc12	20	2	-3	+	0.19	2
Cc1cc(Nc2ccc([N+](=O)[O-])cc2)nc2ccccc12	19	0	-20	i	0.98	1
O=S(=O)(Nc1c(S(=O)(=O)c2ccccc2)c2nc3ccccc3nc2n1C1CCCCC1)c1ccccc1	53*	2	-19	i	0.74	-1
Cc1cc(C)c(C)c(S(=O)(=O)N2CCN(C)CC2)c1C	-5	0	-7	+	-0.4	1
O=c1oc2cc(Oc3c([N+](=O)[O-])cc(C(F)(F)F)cc3[N+](=O)[O-])ccc2c2c1CCCC2	20	0	-24	i	-3.8*	-10
COc1ccccc1C1(O)CCN(CC(=O)Nc2nc(-c3ccccc3)cs2)CC1	14	20	0	i	-0.8	2
CCCN(CCC)CCNc1c(N2CCN(C(=O)OCC)CC2)c(=O)c1=O	-1	1	-19	i	-0.017	1
COc1ccc(OC)c(/C=N/NC(=O)C(=O)NCc2cccnc2)c1	14	1	-16	i	-0.81	-1
O=[N+]([O-])c1cnc(Sc2ccncn2)s1	0	-4	14	·	-5.1*	-32
COC(C(=O)Nc1ccc(Cl)cc1C)c1ccccc1 (configuration not stated)	-1	0	-8	i	-0.64	97*
